# Source: ChEMBL document CHEMBL5236549, “Discovery of 2-Sulfinyl-Diazabicyclooctane Derivatives, Potential Oral β-Lactamase Inhibitors for Infections Caused by Serine β-Lactamase-Producing Enterobacterales” (J Med Chem, 2021)
# pIC50: −log10 of the molar value.
# Experiments:
# [1] = Stability of the compound in phosphate buffer at pH 7.0 assessed as parent compound remaining at 40 degreeC measured after 16 hrs; assay type: physicochemical; conditions: read-out: Stability
# Outline: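 Compound held in pH 7.0 phosphate buffer at 40 °C for 16 h; amount remaining reported as %.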
# [2] = Cmax in rat at 5 mg/kg,po by LC/MS/MS analysis; assay type: ADME, organism-based; set-up: dose 5 mg/kg, route po; conditions: in vivo
# Outline: (§1)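 Plasma of the parent acid measured by LC/MS/MS (methanol precipitation, positive ESI, external standard); oral values follow prodrug dosing (rat fed, dog and monkey fasted). AUC from 0 h to last time point by linear trapezoid; F from oral AUC versus iv AUC of the parent. N = 2 (rat, dog), N = 3 (monkey, mouse).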
# [3] = AUC in rat at 5 mg/kg,po by LC/MS/MS analysis; assay type: ADME, organism-based; set-up: dose 5 mg/kg, route po; conditions: in vivo; outline: as §1
# [4] = Tmax in rat at 5 mg/kg,po by LC/MS/MS analysis; assay type: ADME, organism-based; conditions: in vivo
# [5] = Oral bioavailability in rat at 5 mg/kg by LC/MS/MS analysis; assay type: ADME, organism-based; conditions: in vivo; outline: as §1
# [6] = Cmax in dog at 10 mg/kg,po by LC/MS/MS analysis; assay type: ADME, organism-based, Canis lupus familiaris; set-up: dose 10 mg/kg, route po; conditions: in vivo; outline: as §1
# [7] = AUC in dog at 10 mg/kg,po by LC/MS/MS analysis; assay type: ADME, organism-based, Canis lupus familiaris; set-up: dose 10 mg/kg, route po; conditions: in vivo; outline: as §1
# [8] = Tmax in dog at 10 mg/kg,po by LC/MS/MS analysis; assay type: ADME, organism-based, Canis lupus familiaris; conditions: in vivo
# [9] = Oral bioavailability in dog at 10 mg/kg by LC/MS/MS analysis; assay type: ADME, organism-based, Canis lupus familiaris; conditions: in vivo; outline: as §1
# [10] = Cmax in monkey at 10 mg/kg,po by LC/MS/MS analysis; assay type: ADME, organism-based, Macaca mulatta; set-up: dose 10 mg/kg, route po; conditions: rhesus monkey, in vivo; outline: as §1
# [11] = AUC in monkey at 10 mg/kg,po by LC/MS/MS analysis; assay type: ADME, organism-based, Macaca mulatta; set-up: dose 10 mg/kg, route po; conditions: rhesus monkey, in vivo; outline: as §1
# [12] = Tmax in monkey at 10 mg/kg,po by LC/MS/MS analysis; assay type: ADME, organism-based, Macaca mulatta; conditions: rhesus monkey, in vivo
# [13] = Oral bioavailability in monkey at 10 mg/kg by LC/MS/MS analysis; assay type: ADME, organism-based, Macaca mulatta; conditions: rhesus monkey, in vivo; outline: as §1
# [14] = Inhibition of bacterial beta-lactamase CTX-M-15 using nitrocefin as substrate incubated for 20 mins; set-up: species or system Bacteria
# [15] = Inhibition of bacterial beta-lactamase KPC-2 using nitrocefin as substrate incubated for 20 mins; set-up: species or system Bacteria
# Outline: (§2)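 Nitrocefin hydrolysis read by absorbance. Enzyme titrated to give about 0.2 absorbance change over the no-enzyme control. Enzyme added to nitrocefin (final 50 μg/mL) plus inhibitor, no preincubation, read after 20 min at 35 °C. IC50 is 50% reduction of hydrolysis. N = 1.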
# [16] = Inhibition of bacterial beta-lactamase CMY-2 using nitrocefin as substrate incubated for 20 mins; set-up: species or system Bacteria; outline: as §2
# [17] = Total clearance in rat by LC-MS/MS analysis; assay type: ADME; conditions: in vivo
# [18] = Stability in rat serum assessed as compound remaining at 5 micromol/L incubated for 30 mins by LC-MS/MS analysis; assay type: ADME, cell-free; conditions: dose 5 µmol/L, read-out: Stability
# Outline: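 Pooled rat serum incubated with 5 μmol/L compound for 30 min at 37 °C, in duplicate; aliquot mixed with methanol, centrifuged, supernatant analysed by LC/MS/MS for % remaining.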
# [19] = Inhibition of bacterial beta-lactamase OXA-48 using nitrocefin as substrate incubated for 20 mins; set-up: species or system Bacteria; outline: as §2
# Escherichia coli [20] = test: Antibacterial activity against Escherichia coli ATCC SR34100 assessed as reduction in bacterial growth by measuring minimum […] concentration incubated for 16 to 24 hrs by CLSI based two-fold serial dilution method; assay type: functional; conditions: time 16-24 hrs
# Outline: (§3)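 MPC₁ by broth microdilution: twofold serial dilutions of inhibitor in cation-adjusted Mueller Hinton broth containing ceftibuten at 1 μg/mL. Inoculum about 5 × 10⁴ cfu/well final, set from OD625. Incubation at 35 °C for 16−20 h. […] N = 1.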
# Escherichia coli [21] = test: Antibacterial activity against Escherichia coli ATCC SR09613 assessed as reduction in bacterial growth by measuring minimum […] concentration incubated for 16 to 24 hrs by CLSI based two-fold serial dilution method; assay type: functional; conditions: time 16-24 hrs; outline: as §3
# Klebsiella pneumoniae [22] = test: Antibacterial activity against Klebsiella pneumoniae ATCC SR201218 assessed as reduction in bacterial growth by measuring minimum […] concentration incubated for 16 to 24 hrs by CLSI based two-fold serial dilution method; assay type: functional; conditions: time 16-24 hrs; outline: as §3
# Enterobacter cloacae [23] = test: Antibacterial activity against Enterobacter cloacae SR200030 assessed as inhibition of bacterial growth incubated for 16 to 24 hrs by CLSI based two-fold serial dilution method; assay type: functional; conditions: time 16-24 hrs
# Outline: (§4)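 CLSI broth microdilution in cation-adjusted Mueller Hinton broth, twofold serial dilutions, about 5 × 10⁴ cfu/well from OD625, 35 °C for 16−20 h. MIC is the lowest concentration with no visible growth.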
# Klebsiella pneumoniae [24] = test: Antibacterial activity against Klebsiella pneumoniae SR100758 assessed as inhibition of bacterial growth incubated for 16 to 24 hrs by CLSI based two-fold serial dilution method; assay type: functional; conditions: time 16-24 hrs; outline: as §4
# Klebsiella pneumoniae [25] = test: Antibacterial activity against Klebsiella pneumoniae SR200263 assessed as inhibition of bacterial growth incubated for 16 to 24 hrs by CLSI based two-fold serial dilution method; assay type: functional; conditions: time 16-24 hrs; outline: as §4
# Klebsiella pneumoniae [26] = test: Antibacterial activity against Klebsiella pneumoniae SR200487 assessed as inhibition of bacterial growth incubated for 16 to 24 hrs by CLSI based two-fold serial dilution method; assay type: functional; conditions: time 16-24 hrs; outline: as §4
# Enterobacter cloacae [27] = test: Antibacterial activity against Enterobacter cloacae SR200030 assessed as reduction in bacterial growth by measuring minimum […] concentration incubated for 16 to 24 hrs by CLSI based two-fold serial dilution method; assay type: functional; conditions: time 16-24 hrs
# Outline: (§5)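 Inhibitor twofold serially diluted in cation-adjusted Mueller Hinton broth containing ceftibuten 1 μg/mL. About 5 × 10⁴ cfu/well, 35 °C for 16−20 h. […] N = 1.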
# Klebsiella pneumoniae [28] = test: Antibacterial activity against Klebsiella pneumoniae SR100758 assessed as reduction in bacterial growth by measuring minimum […] concentration incubated for 16 to 24 hrs by CLSI based two-fold serial dilution method; assay type: functional; conditions: time 16-24 hrs; outline: as §5
# Klebsiella pneumoniae [29] = test: Antibacterial activity against Klebsiella pneumoniae SR201325 assessed as reduction in bacterial growth by measuring minimum […] concentration incubated for 16 to 24 hrs by CLSI based two-fold serial dilution method; assay type: functional; conditions: time 16-24 hrs; outline: as §5
# Enterobacter cloacae [30] = test: Antibacterial activity against Enterobacter cloacae SR36276 assessed as inhibition of bacterial growth incubated for 16 to 20 hrs by CLSI based two-fold serial dilution method
# Escherichia coli [31] = test: Antibacterial activity against Escherichia coli ATCC SR34100 assessed as inhibition of bacterial growth incubated for 16 to 20 hrs by CLSI based two-fold serial dilution method
# Escherichia coli [32] = test: Antibacterial activity against Escherichia coli ATCC SR09613 assessed as inhibition of bacterial growth incubated for 16 to 20 hrs by CLSI based two-fold serial dilution method
# Enterobacter cloacae [33] = test: Antibacterial activity against Enterobacter cloacae SR100108 assessed as inhibition of bacterial growth incubated for 16 to 20 hrs by CLSI based two-fold serial dilution method
# Klebsiella pneumoniae [34] = test: Antibacterial activity against Klebsiella pneumoniae SR09635 assessed as inhibition of bacterial growth incubated for 16 to 20 hrs by CLSI based two-fold serial dilution method
# Klebsiella pneumoniae [35] = test: Antibacterial activity against Klebsiella pneumoniae SR09603 assessed as inhibition of bacterial growth incubated for 16 to 20 hrs by CLSI based two-fold serial dilution method
# Klebsiella pneumoniae [36] = test: Antibacterial activity against Klebsiella pneumoniae SR201325 assessed as inhibition of bacterial growth incubated for 16 to 20 hrs by CLSI based two-fold serial dilution method
# Klebsiella pneumoniae [37] = test: Antibacterial activity against Klebsiella pneumoniae ATCC BAA1705 assessed as inhibition of bacterial growth incubated for 16 to 20 hrs by CLSI based two-fold serial dilution method
# Klebsiella pneumoniae [38] = test: Antibacterial activity against Klebsiella pneumoniae ATCC SR201218 assessed as inhibition of bacterial growth incubated for 16 to 20 hrs by CLSI based two-fold serial dilution method
# Enterobacter cloacae [39] = test: Antibacterial activity against Enterobacter cloacae SR36276 assessed as reduction in bacterial growth by measuring minimum […] concentration incubated for 16 to 20 hrs by CLSI based two-fold serial dilution method; conditions: time 16-20 hrs
# Enterobacter cloacae [40] = test: Antibacterial activity against Enterobacter cloacae SR100108 assessed as reduction in bacterial growth by measuring minimum […] concentration incubated for 16 to 20 hrs by CLSI based two-fold serial dilution method; conditions: time 16-20 hrs
# Klebsiella pneumoniae [41] = test: Antibacterial activity against Klebsiella pneumoniae SR09635 assessed as reduction in bacterial growth by measuring minimum […] concentration incubated for 16 to 20 hrs by CLSI based two-fold serial dilution method; conditions: time 16-20 hrs
# Klebsiella pneumoniae [42] = test: Antibacterial activity against Klebsiella pneumoniae SR09603 assessed as reduction in bacterial growth by measuring minimum […] concentration incubated for 16 to 20 hrs by CLSI based two-fold serial dilution method; conditions: time 16-20 hrs
# Klebsiella pneumoniae [43] = test: Antibacterial activity against Klebsiella pneumoniae SR200263 assessed as reduction in bacterial growth by measuring minimum […] concentration incubated for 16 to 20 hrs by CLSI based two-fold serial dilution method; conditions: time 16-20 hrs
# Klebsiella pneumoniae [44] = test: Antibacterial activity against Klebsiella pneumoniae SR200487 assessed as reduction in bacterial growth by measuring minimum […] concentration incubated for 16 to 20 hrs by CLSI based two-fold serial dilution method; conditions: time 16-20 hrs
# Klebsiella pneumoniae [45] = test: Antibacterial activity against Klebsiella pneumoniae ATCC BAA1705 assessed as reduction in bacterial growth by measuring minimum potentiating concentration incubated for 16 to 20 hrs by CLSI based two-fold serial dilution method; conditions: time 16-20 hrs
structure (smiles),measurement,setting,value
CCOC(=O)[C@@H](F)ON1C(=O)N2C[C@H]1CC[C@H]2[S@@+](C)[O-],remaining at 16 h,[1],11%
same,Cmax,[2],2150 ng/mL
same,AUC,[3],2300 ng·h/mL
same,Tmax,[4],30 min
same,bioavailability,[5],74.4%
same,Cmax,[6],10600 ng/mL
same,AUC,[7],26000 ng·h/mL
same,Tmax,[8],60 min
same,bioavailability,[9],68.3%
same,Cmax,[10],4510 ng/mL
same,AUC,[11],8320 ng·h/mL
same,Tmax,[12],60 min
same,bioavailability,[13],29.9%
NS(=O)(=O)[C@@H]1CC[C@@H]2CN1C(=O)N2OC(F)(F)C(=O)O.[Na+],pIC50,[14],6.98
same,pIC50,[15],7.28
same,pIC50,[16],5.87
same,clearance,[17],84.5 mL/min/kg
same,"remaining at 0.5 h, 5 µM",[18],39%
same,remaining at 16 h,[1],55%
NC(=O)[C@@H]1CC[C@@H]2CN1C(=O)N2OS(=O)(=O)O [AVIBACTAM],pIC50,[15],7.14
same,pIC50,[16],7.23
same,pIC50,[19],5.24
same,MPC,Escherichia coli [20],0.125 µg/mL
same,MPC,Escherichia coli [21],0.5 µg/mL
same,MPC,Klebsiella pneumoniae [22],1 µg/mL
same,MIC,Enterobacter cloacae [23],32 µg/mL
same,MIC,Klebsiella pneumoniae [24],> 32 µg/mL
same,MIC,Klebsiella pneumoniae [25],> 32 µg/mL
same,MIC,Klebsiella pneumoniae [26],> 32 µg/mL
same,MPC,Enterobacter cloacae [27],16 µg/mL
same,MPC,Klebsiella pneumoniae [28],2 µg/mL
same,MPC,Klebsiella pneumoniae [29],2 µg/mL
same,MIC,Enterobacter cloacae [30],32 µg/mL
same,MIC,Escherichia coli [31],16 µg/mL
same,MIC,Escherichia coli [32],16 µg/mL
same,MIC,Enterobacter cloacae [33],32 µg/mL
same,MIC,Klebsiella pneumoniae [34],> 32 µg/mL
same,MIC,Klebsiella pneumoniae [35],> 32 µg/mL
same,MIC,Klebsiella pneumoniae [36],32 µg/mL
same,MIC,Klebsiella pneumoniae [37],32 µg/mL
same,MIC,Klebsiella pneumoniae [38],> 32 µg/mL
same,MPC,Enterobacter cloacae [39],4 µg/mL
same,MPC,Enterobacter cloacae [40],8 µg/mL
same,MPC,Klebsiella pneumoniae [41],0.5 µg/mL
same,MPC,Klebsiella pneumoniae [42],8 µg/mL
same,MPC,Klebsiella pneumoniae [43],0.063 µg/mL
same,MPC,Klebsiella pneumoniae [44],4 µg/mL
same,MPC,Klebsiella pneumoniae [45],0.125 µg/mL
CC(C)OC(=O)[C@@H](F)ON1C(=O)N2C[C@H]1CC[C@H]2[S@@+](C)[O-],remaining at 16 h,[1],56%
same,Cmax,[2],1700 ng/mL
same,AUC,[3],2090 ng·h/mL
same,Tmax,[4],30 min
same,bioavailability,[5],67.6%
same,Cmax,[6],7390 ng/mL
same,AUC,[7],18400 ng·h/mL
same,Tmax,[8],48 min
same,bioavailability,[9],48.1%
same,Cmax,[10],4380 ng/mL
same,AUC,[11],7060 ng·h/mL
same,Tmax,[12],60 min
same,bioavailability,[13],25.5%
NS(=O)(=O)[C@@H]1CC[C@@H]2CN1C(=O)N2O[C@H](F)C(=O)[O-].[Na+],pIC50,[14],6.60
same,pIC50,[15],6.01
same,pIC50,[16],5.95
same,clearance,[17],19.8 mL/min/kg
same,"remaining at 0.5 h, 5 µM",[18],78%
same,remaining at 16 h,[1],91%
